Our source for the folding enthalpy and Tm values is the array DNA melting data of Ke et al. (doi:10.1101/2024.01.08.574731).

Series [1] is described as follows: folding enthalpy; higher = less favourable; fluorescence melt of hairpins on a sequencing array, two-state fit. The following applies: sodium 0.088 M. A digest of the protocol:
(§1)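 To match UV melts, fitted temperatures were raised by 9.35 °C. These fits were bootstrapped two-state models that gave melting temperature and folding enthalpy, combined by inverse variance over four replicates. The input was normalised Cy3 fluorescence of library hairpins with annealed Cy3 and quencher oligos on a sequenced MiSeq flow cell, imaged in 50 mM Na-HEPES pH 8.0, 25 mM NaCl in 2.5 °C steps up to 60 °C.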

Series [2] is described as follows: melting temperature; fluorescence melt of hairpins on a sequencing array, two-state fit, raised by 9.35 °C to match UV melts. The following applies: sodium 0.088 M. A digest of the protocol: as §1

Turning to GTTAGCGAAAGCTAAC ((((((....)))))), the folding enthalpy in series [1] was -28.2 kcal/mol. Besides, the Tm in series [2] was 66.4 °C.

As to GTTAGCGGAAACGTTAAC ((((.((....)).)))), in series [1], the folding enthalpy is -28.8 kcal/mol. The Tm in series [2] came to 44.2 °C.

For GTTAGTGGAAACACTAAC (((((((....))))))), the folding enthalpy in series [1] was -46.1 kcal/mol. Also, the Tm in series [2] was determined as 54.7 °C.

In the case of GTTAGTGGAAACATTAAC ((((.((....)).)))), in series [1], the folding enthalpy is -19.2 kcal/mol. Further, the Tm in series [2] was 32.5 °C.

As for GTTATAGCGAAAGCTAAC (((..(((....)))))), the folding enthalpy in series [1] is -14.3 kcal/mol. Moreover, the Tm in series [2] is 29.9 °C.

In the case of GTTATCGCGAAAGCGAAC (((..(((....)))))), in series [1], the folding enthalpy was -7.39 kcal/mol. Besides, the Tm in series [2] was determined as 29.8 °C.

For GTTATCTCGAAAGAGAAC (((..(((....)))))), the folding enthalpy in series [1] is -11.8 kcal/mol. Moreover, in series [2], the Tm was 29.8 °C.

Turning to GTTATGCCGAAAGGCAAC (((..(((....)))))), the folding enthalpy in series [1] is -7.54 kcal/mol. The Tm in series [2] was determined as 33 °C.

As to GTTATGCGAAAGCAAAAC (((.(((....))).))), the folding enthalpy in series [1] was -21 kcal/mol. Besides, the Tm in series [2] came to 41.2 °C.

For the sequence GTTATGCGAAAGCACAAC (((.(((....))).))), the folding enthalpy in series [1] was -20.3 kcal/mol. For the same sequence, the Tm in series [2] came out at 40.4 °C.

Regarding GTTATGGGAAACCATAAC (((((((....))))))), in series [1], the folding enthalpy is -43.7 kcal/mol. The Tm in series [2] came to 54 °C.

As for GTTATGGGAAACTATAAC (((((.(....).))))), the folding enthalpy in series [1] is -23.8 kcal/mol. In addition, in series [2], the Tm came out at 34.6 °C.

In the case of GTTCAACGAAAGTTTAAC (((.(((....))).))), the folding enthalpy in series [1] is -22.9 kcal/mol. In addition, the Tm in series [2] came out at 35.2 °C.

Consider GTTCACGAAAGTGAAC ((((((....)))))), for which, in series [1], the folding enthalpy is -34.7 kcal/mol. For the same sequence, the Tm in series [2] was determined as 68.4 °C.

Regarding GTTCACGAAAGTGCAAC ((((((....))).))), the folding enthalpy in series [1] was -16.8 kcal/mol. For the same sequence, the Tm in series [2] worked out at 37.8 °C.

Regarding GTTCACGAAAGTGGCAAC ((((((....)))..))), in series [1], the folding enthalpy was -8.43 kcal/mol. Moreover, the Tm in series [2] came to 31.4 °C.

For GTTCACGAAAGTGTAAC ((((((....))).))), the folding enthalpy in series [1] was -18.8 kcal/mol. The Tm in series [2] is 38.7 °C.

As to GTTCACGAAAGTGTGAAC ((((((....)))..))), the folding enthalpy in series [1] is -25.7 kcal/mol. In addition, the Tm in series [2] was 47.3 °C.

Regarding GTTCAGCCGAAAGGCAAC (((..(((....)))))), the folding enthalpy in series [1] was -7.39 kcal/mol. Moreover, the Tm in series [2] stood at 31.4 °C.

With GTTCAGGAAACTGAAC ((((((....)))))), the folding enthalpy in series [1] was -36.7 kcal/mol. The Tm in series [2] turned out to be 53.8 °C.

For GTTCAGGGAAACCCGAAC ((((.((....)).)))), the folding enthalpy in series [1] was -31.7 kcal/mol. For the same sequence, the Tm in series [2] was 42.3 °C.

Regarding GTTCCCCGAAAGGGAAC (((.(((....)))))), the folding enthalpy in series [1] was -29.6 kcal/mol. Also, the Tm in series [2] was 61.2 °C.

With GTTCCCCGAAAGGGTAAC (((.(((....))).))), the folding enthalpy in series [1] was -19.9 kcal/mol. The Tm in series [2] came to 40.9 °C.

On to GTTCCCGAAAGGGCGAAC ((((((....)))..))), for which the folding enthalpy in series [1] is -9.4 kcal/mol. Moreover, the Tm in series [2] amounted to 31.5 °C.

For GTTCCCGAAAGGGGTAAC ((((((....)))..))), the folding enthalpy in series [1] is -12.2 kcal/mol. Also, the Tm in series [2] was determined as 29.8 °C.

On to GTTCCCGAAAGGGTGAAC ((((((....)))..))), for which, in series [1], the folding enthalpy was -12.5 kcal/mol. In addition, the Tm in series [2] was determined as 35.5 °C.

In the case of GTTCCCGGAAACAGGAAC (((((.(....).))))), in series [1], the folding enthalpy was -32.5 kcal/mol. Besides, the Tm in series [2] amounted to 39.5 °C.

On to GTTCCCGGAAACGGGGAC ((.((((....)))).)), for which the folding enthalpy in series [1] is -26.8 kcal/mol. Also, the Tm in series [2] was found to be 58.5 °C.

On to GTTCCGCGAAAGCGTAAC (((.(((....))).))), for which the folding enthalpy in series [1] is -20.2 kcal/mol. For the same sequence, the Tm in series [2] came to 44.1 °C.

As to GTTCGACCGAAAGGTAAC (((..(((....)))))), the folding enthalpy in series [1] is -10.9 kcal/mol. Further, the Tm in series [2] was 27.3 °C.

With GTTCGAGGAAACCCGAAC (((((.(....).))))), the folding enthalpy in series [1] was -29.9 kcal/mol. Further, the Tm in series [2] is 47 °C.

Turning to GTTCGAGGAAACTCGAGC (.(((((....))))).), the folding enthalpy in series [1] was -21.7 kcal/mol. Moreover, the Tm in series [2] is 49.8 °C.

Consider GTTCGCCGAAAGGCCAAC (((.(((....))).))), for which the folding enthalpy in series [1] was -15.3 kcal/mol. In addition, in series [2], the Tm is 39.4 °C.

As for GTTCGCGAAAGCGCCAAC ((((((....)))..))), the folding enthalpy in series [1] was -8.24 kcal/mol. The Tm in series [2] turned out to be 25.6 °C.

For GTTCGCGAAAGCGTCAAC ((((((....)))..))), the folding enthalpy in series [1] was -9.05 kcal/mol. The Tm in series [2] came out at 28.1 °C.

With GTTCGCGGAAACGTGAGC (.((.((....)).)).), the folding enthalpy in series [1] is -22.4 kcal/mol. Also, the Tm in series [2] stood at 41.3 °C.

Consider GTTCGCTCGAAAGAGAAC (((..(((....)))))), for which, in series [1], the folding enthalpy was -19.8 kcal/mol. Besides, the Tm in series [2] came to 37.5 °C.
